In ChEMBL document CHEMBL3286244, “Chlorpheniramine Analogues Reverse Chloroquine Resistance in Plasmodium falciparum by Inhibiting PfCRT” (ACS Med Chem Lett, 2014):
The source made the active and inactive calls. No cut-off for these calls is given here.

Columns and labels:
Plasmodium falciparum [1] = test: Antiplasmodial activity against Plasmodium falciparum C4Dd2 expressing chloroquine-resistance-conferring pfcrt alleles assessed as parasite growth at 800 nM after 72 hrs by SYBR Green I-based fluorescence assay relative to control; assay type: functional
In short: (§1)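 Isogenic pfcrt transfectant lines (C2GCO3 wild-type allele; C4Dd2 and C67G8 carrying CQ-resistance-conferring alleles from Dd2 or 7G8). Parasite proliferation measured in the absence of CQ with test compound at 800 nM and expressed relative to untreated control.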

Plasmodium falciparum [2] = test: Response modification index, ratio of IC50 for Plasmodium falciparum C4Dd2 expressing chloroquine-resistance-conferring pfcrt alleles in presence of drug to IC50 for Plasmodium falciparum C4Dd2 expressing chloroquine-resistance-conferring pfcrt alleles in absence of 800 nM of drug; assay type: functional
In short: (§2)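 Proliferation assays on isogenic pfcrt transfectant lines (C4Dd2, C67G8). CQ IC50 determined with and without 800 nM test compound. RMI calculated as CQ IC50 with compound divided by CQ IC50 without compound.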

Plasmodium falciparum [3] = test: Response modification index, ratio of IC50 for Plasmodium falciparum C67G8 expressing chloroquine-resistance-conferring pfcrt alleles in presence of drug to IC50 for Plasmodium falciparum C67G8 expressing chloroquine-resistance-conferring pfcrt alleles in absence of 800 nM of drug; assay type: functional; in short: as §2
[4] = target: T1, Chloroquine resistance transporter (Plasmodium falciparum) (UniProt Q9N623); test: Inhibition of chloroquine-sensitive Plasmodium falciparum D10 CRT expressed in Xenopus laevis oocytes plasma membrane assessed as reduction of [3H]-chloroquine transportation at 100 uM after 1 to 2 hrs; assay type: cell-based
T1 sequence (whole entry): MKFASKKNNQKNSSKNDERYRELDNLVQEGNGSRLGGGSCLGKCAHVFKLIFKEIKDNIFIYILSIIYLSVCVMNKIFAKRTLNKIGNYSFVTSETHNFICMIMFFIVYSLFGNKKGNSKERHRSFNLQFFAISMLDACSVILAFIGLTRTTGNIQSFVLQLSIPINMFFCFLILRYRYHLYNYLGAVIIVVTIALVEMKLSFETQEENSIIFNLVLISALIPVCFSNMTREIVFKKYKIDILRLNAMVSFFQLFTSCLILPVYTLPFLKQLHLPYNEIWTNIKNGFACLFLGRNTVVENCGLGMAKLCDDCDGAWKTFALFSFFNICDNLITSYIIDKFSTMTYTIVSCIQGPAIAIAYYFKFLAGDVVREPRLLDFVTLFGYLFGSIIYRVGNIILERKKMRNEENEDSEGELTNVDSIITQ
In short: (§3)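 Xenopus oocytes expressing PfCRT of the CQ-resistant (PfCRTCQR) or CQ-sensitive (PfCRTCQS) form. [3H]CQ uptake measured in the presence of reverser at 100 μM extracellular.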

[5] = target: T1, Chloroquine resistance transporter (Plasmodium falciparum); test: Inhibition of CTR in Plasmodium falciparum C67G8 expressing chloroquine-resistance-conferring pfcrt alleles assessed as increase of accumulation of [3H]-chloroquine level at 1 uM after 1 hr relative to control
In short: (§4)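 Isogenic pfcrt transfectant lines C2GCO3 (wild-type allele), C4Dd2 and C67G8 (CQ-resistance alleles from Dd2 or 7G8). CQ accumulation ratio measured with and without reverser. Expressed as fold increase in accumulation ratio over control.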

Plasmodium falciparum [6] = test: Antiplasmodial activity against Plasmodium falciparum C2GC03 expressing wild-type pfcrt allele assessed as parasite growth at 800 nM after 72 hrs by SYBR Green I-based fluorescence assay relative to control; assay type: functional
In short: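 Isogenic pfcrt transfectant parasite line C2GCO3 (wild-type pfcrt allele) was grown in a proliferation assay with the test compound at 800 nM and no chloroquine. Proliferation is expressed relative to untreated control.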

Plasmodium falciparum [7] = test: Response modification index, ratio of IC50 for Plasmodium falciparum C2GC03 expressing wild-type pfcrt allele in presence of drug to IC50 for Plasmodium falciparum C2GC03 expressing wild-type pfcrt allele in absence of 800 nM of drug; assay type: functional
In short: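 In a parasite proliferation assay on the isogenic pfcrt transfectant line C2GCO3 (wild-type allele), chloroquine IC50 was measured with and without the test compound at 800 nM. RMI is chloroquine IC50 with the compound divided by chloroquine IC50 without it.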

[8] = target: T1, Chloroquine resistance transporter (Plasmodium falciparum); test: Inhibition of chloroquine-resistant Plasmodium falciparum Dd2 CRT expressed in Xenopus laevis oocytes plasma membrane assessed as reduction of [3H]-chloroquine transportation at 100 uM after 1 to 2 hrs; assay type: cell-based; in short: as §3
Plasmodium falciparum [9] = test: Antiplasmodial activity against Plasmodium falciparum C67G8 expressing chloroquine-resistance-conferring pfcrt alleles assessed as parasite growth at 800 nM after 72 hrs by SYBR Green I-based fluorescence assay relative to control; assay type: functional; in short: as §1
[10] = target: T1, Chloroquine resistance transporter (Plasmodium falciparum); test: Inhibition of CTR in Plasmodium falciparum C2GC03 expressing wild-type pfcrt allele assessed as increase of accumulation of [3H]-chloroquine level at 1 uM after 1 hr; in short: as §4
[11] = target: T1, Chloroquine resistance transporter (Plasmodium falciparum); test: Inhibition of CTR in Plasmodium falciparum C4Dd2 expressing chloroquine-resistance-conferring pfcrt alleles assessed as increase of accumulation of [3H]-chloroquine level at 1 uM after 1 hr relative to control; in short: as §4
[12] = target: Chloroquine resistance transporter (Plasmodium falciparum, UniProt Q9N623); test: Inhibition of chloroquine-resistant Plasmodium falciparum Dd2 CRT expressed in Xenopus laevis oocytes plasma membrane assessed as reduction of [3H]-chloroquine transportation after 1 to 2 hrs; assay type: cell-based
In short: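 Xenopus oocytes expressing PfCRTCQR. Inhibition of [3H]CQ uptake measured over a range of reverser concentrations. IC50 derived from concentration-response data, reported as mean ± SEM.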

CCN(CC)C/C=C(\c1ccc(Cl)cc1)c1ccccn1
Activity (Plasmodium falciparum [1]): 84%
Ratio IC50 (Plasmodium falciparum [2]): 0.49
Ratio IC50 (Plasmodium falciparum [3]): 0.69
inhibition [4]: inactive
fold change (FC) [5]: 1.4
Activity (Plasmodium falciparum [6]): 100%
Ratio IC50 (Plasmodium falciparum [7]): 1.01
inhibition [8]: inactive
Activity (Plasmodium falciparum [9]): 90%
inhibition [10]: inactive
fold change (FC) [11]: 1.6
IC50 [12]: 321 µM

COc1ccc(CCN(C)CCCC(C#N)(c2ccc(OC)c(OC)c2)C(C)C)cc1OC (stereo not given)
Activity (Plasmodium falciparum [1]): 46%
fold change (FC) [5]: 1.9
Activity (Plasmodium falciparum [6]): 43%
inhibition [8]: Active
Activity (Plasmodium falciparum [9]): 55%
inhibition [10]: inactive
fold change (FC) [11]: 3.1

CCN(CC)C/C=C(/c1ccc(Cl)cc1)c1ccccn1
inhibition [4]: inactive
inhibition [8]: inactive

CN(C)C/C=C(/c1cccc(Cl)c1)c1ccccn1
inhibition [4]: inactive
inhibition [8]: inactive
inhibition [10]: inactive

CN(C)C/C=C(\c1cccc(Cl)c1)c1ccccn1
inhibition [4]: inactive
inhibition [8]: inactive
inhibition [10]: inactive

CN(C)CC/C=C(/c1ccc(Cl)cc1)c1ccccn1
inhibition [4]: inactive
inhibition [8]: inactive
inhibition [10]: inactive

CN(C)CC/C=C(/c1cccc(Cl)c1)c1ccccn1
inhibition [4]: inactive
inhibition [8]: inactive
inhibition [10]: inactive

CN(C)CC/C=C(/c1ccccn1)c1ccccc1Cl
inhibition [4]: inactive
inhibition [8]: inactive
inhibition [10]: inactive

CN(C)CC/C=C(\c1ccc(Cl)cc1)c1ccccn1
inhibition [4]: inactive
inhibition [8]: inactive
inhibition [10]: inactive

CN(C)CC/C=C(\c1cccc(Cl)c1)c1ccccn1
inhibition [4]: inactive
inhibition [8]: inactive
inhibition [10]: inactive

CN(C)CCC/C=C(/c1ccc(Cl)cc1)c1ccccn1
inhibition [4]: inactive
inhibition [8]: inactive
inhibition [10]: inactive

CN(C)CCC/C=C(\c1ccc(Cl)cc1)c1ccccn1
inhibition [4]: inactive
inhibition [8]: inactive
inhibition [10]: inactive

N#C/C=C(/c1ccccc1)c1ccccn1
inhibition [4]: inactive
inhibition [8]: inactive
inhibition [10]: inactive

N#C/C=C(\c1ccccc1)c1ccccn1
inhibition [4]: inactive
inhibition [5]: inactive
inhibition [8]: inactive
inhibition [10]: inactive
inhibition [11]: inactive

CN(C)CCCC(c1cccc(Cl)c1)c1ccccn1 (racemic)
Activity (Plasmodium falciparum [1]): 67%
Ratio IC50 (Plasmodium falciparum [2]): 0.27
Ratio IC50 (Plasmodium falciparum [3]): 0.35
inhibition [4]: inactive
fold change (FC) [5]: 2
Activity (Plasmodium falciparum [6]): 99%
Ratio IC50 (Plasmodium falciparum [7]): 0.95
inhibition [8]: inactive
Activity (Plasmodium falciparum [9]): 72%
inhibition [10]: inactive
fold change (FC) [11]: 2.7
IC50 [12]: 66 µM

CN(C)CCC(c1cccc(Cl)c1)c1ccccn1 (racemic)
Activity (Plasmodium falciparum [1]): 75%
Ratio IC50 (Plasmodium falciparum [2]): 0.27
Ratio IC50 (Plasmodium falciparum [3]): 0.35
inhibition [4]: inactive
Activity (Plasmodium falciparum [6]): 99%
Ratio IC50 (Plasmodium falciparum [7]): 0.99
inhibition [8]: inactive
Activity (Plasmodium falciparum [9]): 74%
inhibition [10]: inactive
IC50 [12]: 63 µM

CN(C)CCCCC(c1ccc(Cl)cc1)c1ccccn1 (racemic)
Activity (Plasmodium falciparum [1]): 74%
Ratio IC50 (Plasmodium falciparum [2]): 0.28
Ratio IC50 (Plasmodium falciparum [3]): 0.39
inhibition [4]: inactive
fold change (FC) [5]: 1.8
Activity (Plasmodium falciparum [6]): 100%
Ratio IC50 (Plasmodium falciparum [7]): 0.92
inhibition [8]: inactive
Activity (Plasmodium falciparum [9]): 79%
inhibition [10]: inactive
fold change (FC) [11]: 2.4
IC50 [12]: 180 µM

CCN(CC)CCC(c1ccc(Cl)cc1)c1ccccn1 (racemic)
inhibition [4]: inactive
inhibition [8]: inactive
inhibition [10]: inactive

CN(C)CCCC(c1ccc(Cl)cc1)c1ccccn1 (racemic)
inhibition [4]: inactive
inhibition [8]: inactive
inhibition [10]: inactive

CN(C)CCCC(c1cccc(Cl)c1)c1cnccn1 (racemic)
inhibition [4]: inactive
inhibition [8]: inactive
inhibition [10]: inactive

CN(C)CCCC(c1ccccc1)c1ccccn1 (racemic)
inhibition [4]: inactive
inhibition [8]: inactive
inhibition [10]: inactive

CN(C)CCCC(c1ccccn1)c1ccccc1Cl (racemic)
inhibition [4]: inactive
inhibition [8]: inactive
inhibition [10]: inactive

CN(C)CCCC(c1cccnc1)c1cccc(Cl)c1 (racemic)
inhibition [4]: inactive
inhibition [8]: inactive
inhibition [10]: inactive

CN(C)CCCC(c1ccncc1)c1cccc(Cl)c1 (racemic)
inhibition [4]: inactive
inhibition [8]: inactive
inhibition [10]: inactive

CN(C)CCCCCC(c1ccc(Cl)cc1)c1ccccn1 (racemic)
inhibition [4]: inactive
inhibition [8]: inactive
inhibition [10]: inactive

CN(C)CCC(c1ccc(Cl)cc1)c1ccccn1 (stereo in doubt; form 1)
fold change (FC) [5]: 2
inhibition [8]: Active
inhibition [10]: inactive
fold change (FC) [11]: 2.7

CN(C)CCC(c1ccc(Cl)cc1)c1ccccn1 (stereo in doubt; form 1) [CHLORPHENIRAMINE]
Activity (Plasmodium falciparum [1]): 78%
Ratio IC50 (Plasmodium falciparum [2]): 0.24
Ratio IC50 (Plasmodium falciparum [3]): 0.37
Activity (Plasmodium falciparum [6]): 97%
Ratio IC50 (Plasmodium falciparum [7]): 1.09
Activity (Plasmodium falciparum [9]): 76%
IC50 [12]: 54 µM

CN(C)CCC(c1ccc(Cl)cc1)c1ccccn1 (stereo in doubt; form 2)
inhibition [10]: inactive

COc1cc(NC(C)CCCN)c2ncccc2c1 (stereo not given) [PRIMAQUINE]
inhibition [8]: Active
IC50 [12]: 68 µM

CC(CN1c2ccccc2Sc2ccccc21)N(C)C (stereo not given) [PROMETHAZINE]
inhibition [8]: Active
IC50 [12]: 85 µM
